# Only some compounds are listed: those with a hit (about 5.3% of all), similar ones and a draw of the others.
# Mdm2 MdmX PPI: disrupts the human Mdm2-MdmX interaction | O15151+Q00987 | SaOS-2 split-luciferase Mdm2/MdmX complementation, luminescence | inhibition, % at 8 µM | 3% of 330,000 active;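 active = inhibition of at least 50% at 8 µM in the primary screen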
# Calb FLC: C. albicans growth modulation with fluconazole | 0.57% of 300,000 active | growth inhibition, % (no concentration beside the values) | C. albicans CaCi-2 (fluconazole-resistant clinical isolate) + fluconazole, Alamar Blue growth, 48 h;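 active = growth inhibition above about 58% in most replicates, limit read from the data, passing the limit was not always enough; inconclusive = exactly half the replicates above a set limit; inactive = most replicates below a set limit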;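 also: all wells also contain fluconazole at 8 µg/ml as a sub-toxic cotreatment; 0% = median of DMSO wells and 100% = median of geldanamycin control wells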
# T cruzi inh: blocks replication of Trypanosoma cruzi. inhibition, % (concentration not given with the values). T. cruzi beta-gal in NIH3T3, luminescence, 90 h. 1.4% of 300,000 active;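 active = mean inhibition across valid replicates above about 55%, limit read from the data; inconclusive = mean below that limit but half or more replicates reach it; inactive = mean below it, under half of replicates reach it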;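 also: signal also drops with host cell toxicity which is not excluded here; 0% = plate median of DMSO wells and 100% = zero luminescence signal; higher percent means less beta-gal luminescence so fewer parasites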
#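 Incubation – ≥90 h infection period, 3 h prior cell attachment · System – NIH/3T3 fibroblasts plus reporter T. cruzi · Doses – compound pinned at 50 nL/well, DMSO · Read-out basis – percent inhibition of parasite-derived β-gal signal · Signal – luminescent β-galactosidase signal after 60 min lysis · Also added – 5000 T. cruzi trypomastigotes/well · Medium – Low-serum DMEM with 2% FBS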
# CSC inhib: cancer stem cell inhibition; cancer stem cell-like cells viability, luminescence; inhibition, % at 7.5 µM; 1.1% of 300,000 active; AID 2717; in the data active = inhibition above about 75%; inconclusive = no clear call, values can overlap the other calls; tested in HMLE shEcad cells
# Beta cell apopt: beta cell apoptosis inhibition; protection from apoptosis, % (test concentration not listed); 0.8% of 300,000 active; INS-1E cytokine-induced death, ATP luminescence, 48 h; percent of positive-control rescue, neutral wells zero; AID 435005;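 active = Every replicate reaches about 75%, or at least half do and their mean reaches it too, limit read from the data; inconclusive = At least half of replicates reach the limit but their mean does not; inactive = Under half of replicates reach the limit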;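 also: 0% = cytokine-treated negative control wells and 100% = positive control rescue; higher means more ATP so stronger rescue from cytokine killing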
# NLRP3 yeast inh: NALP3 inhibition in yeast; Yeast reconstituted NLRP3/ASC/caspase-1, beta-gal luminescence, 24 h; inhibition, % at 10 µM; 0.39% of 330,000 active; AID 2825;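 active = inhibition of 50% or more; inactive = inhibition below 50%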;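 also: plate controls were induced DMSO wells for no effect and uninduced yeast grown without galactose for full effect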
# Mdm2 MdmX conf: human Mdm2/MdmX binding inhibition, confirmed | shares compounds with Mdm2 MdmX PPI | luminescent assay | inhibition, % at 8 µM | 55% of 10,000 active | AID 489028; in the data active = inhibition above about 40%
# Full FLuc ctr: counter-screen for Mdm2/MdmX inhibitors: full-length luciferase; 77% of 6,200 active; shares compounds with Mdm2 MdmX PPI; AID 504607; SaOS-2 full-length luciferase counterscreen, luminescence; inhibition, % at 8 µM;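 active = mean inhibition at 8 µM reaching about 37%, which flags the compound as non-specific, limit read from the data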;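 also: p53-null SaOS-2 cells with luciferase driven by a doxycycline-inducible promoter; compound on cells about two nights before reading with doxycycline added after day one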
# Active calls of the source: *; ? = inconclusive; . = not tested or not shown.
SMILES,Mdm2 MdmX PPI,Calb FLC,T cruzi inh,CSC inhib,Beta cell apopt,NLRP3 yeast inh,Mdm2 MdmX conf,others
Cc1cc(C=C2C(=O)c3ccccc3C2=O)c(C)n1-c1ccccc1,62*,8,0,.,-2,14,56*,Full FLuc ctr=34
CC1CCN(CCNC(=O)c2ccc3c(=O)n(Cc4ccc(Cl)cc4)c(=S)[nH]c3c2)CC1,97*,?,25,-7,3,19,31,
C/C(=N/N=C(/C)c1cccs1)c1cccs1,-33,-20,-4,2,-6,15,.,
O=c1oc2ccccc2n1CCCOc1ccccc1,-39,0,2,-6,-3,31,.,
Cn1ncc(C(=O)Nc2ccc(OC(F)(F)F)cc2)c1-n1cccc1,11,0,-17,-2,2,24,.,
FC(F)Oc1ccccc1NC(=S)NCc1ccco1,12,-2,-8,-5,-12,-2,.,
CC1=CC(=O)C(C(C)C)=C/C1=N/OS(=O)(=O)c1ccccc1,100*,?,53,?,105*,44,35,Full FLuc ctr=42*
CC(C)(C)c1ccccc1NC(=O)COC(=O)CN1C(=O)NC2(CCCC2)C1=O,-9,2,-6,-10,5,-4,.,
COC(=O)c1cnn(-c2ccccc2)c1/C=N/NC(=S)Nc1ccc(Cl)cc1,52*,-5,-21,5,4,11,54*,Full FLuc ctr=54*
CCOC(=O)c1sc(NC(=O)CSc2nc3c(c(=O)n2-c2ccc(C)cc2)SCC3)c(C(=O)OCC)c1C,64*,4,12,5,-2,13,-1,
O=C(Cn1cnc2cc([N+](=O)[O-])ccc2c1=O)Nc1cccc(S(=O)(=O)N2CCOCC2)c1,61*,21,45,0,6,14,8,
CCN(CC)c1ccc(S(=O)(=O)N2CCOCC2)cc1NC(=O)CSc1ccccc1,-7,18,-7,11,0,20,.,
CC(=O)NCC(=O)OCC(=O)Nc1ccc(C(C)=O)cc1,-46,6,2,-12,-5,14,.,
O=C(NNS(=O)(=O)c1ccccc1)c1cccc(F)c1,8,4,-16,-17,-7,11,.,
O=C(Cc1ccc(N2CCNC2=O)cc1)N1CCCC(Nc2cccc(F)c2)C1 (stereo not given),60*,-5,-15,62,22,4,60*,Full FLuc ctr=62*
Nc1nonc1-c1nc2ccccc2n1Cc1ccc(F)cc1Cl,62*,-6,-5,5,-30,3,49*,Full FLuc ctr=83*
Nc1nc(N2CCN(c3cccc(Cl)c3)CC2)n[nH]1,6,-13,7,-9,-4,-3,.,
COc1cc(OC)cc(-c2sc3ccc(OC)cc3c2-c2ccc(OCCN3CCOCC3)cc2)c1,43,.,.,.,.,.,.,
O=C(CS(=O)(=O)c1ccccc1)Nc1ccc(Cl)cn1,-5,1,-9,0,7,0,.,
CC(=O)Nc1cccc(-c2cnc(N)c(C(=O)c3cccnc3)n2)c1,90*,.,.,.,-38,8,93*,Full FLuc ctr=54*
COc1cc2cc(-c3ccc(O)cc3O)nc(C)c2cc1OC,84*,-1,14,23,7,20,53*,Full FLuc ctr=53*
COc1cc(/C=N/NC(=O)c2ccc(COc3cc(C)ccc3C(C)C)cc2)cc(OC)c1O,27,0,21,22,28,31,.,
CCOC(=O)c1sc(=NC(=O)c2cccc(OC)c2)n(C)c1C,-25,0,-3,-4,0,15,.,
CCOC(=O)C1=C(NC(=S)NC(=O)c2ccccc2)c2ccccc2CC1(C)CC (stereo not given),77*,-1,-20,-5,-1,-2,66*,Full FLuc ctr=53*
O=C(NC1(C(F)(F)F)C(=O)Nc2c1c(=O)[nH]c(=O)n2Cc1ccccc1)c1ccc(Cl)cc1Cl (stereo not given),13,-4,-5,0,-5,-3,.,
SMILES,Mdm2 MdmX PPI,Calb FLC,T cruzi inh,CSC inhib,Beta cell apopt,NLRP3 yeast inh,Mdm2 MdmX conf,others
C[C@@H]1Cc2c(O)c(O)cc(O)c2C(=O)O1,10,1,-12,-16,.,13,.,
CN(c1cccc(NC(=O)c2ccccc2N(C)S(C)(=O)=O)c1)S(C)(=O)=O,9,-3,2,-15,8,6,.,
COc1ccc(C2c3c(-c4ccccc4O)n[nH]c3C(=O)N2CCc2ccc(OC)c(OC)c2)cc1 (stereo not given),30,5,29,-17,18,4,.,
CCOc1ccccc1CNc1ncnc2ccc(-c3c(C)noc3C)cc12,79*,.,.,112*,35,8,54*,Full FLuc ctr=43*
O=C(CNc1ccccc1)N/N=C/c1cc([N+](=O)[O-])ccc1N1CCCC1,27,1,5,12,8,25,.,
CCOC(=O)c1sc(N)c(C(=O)Nc2ccccc2)c1C,4,15,-11,2,-6,14,.,
COc1cc(/C=C2\SC(N)=NC2=O)cc(OC)c1,51*,5,3,1,-12,11,25,
Clc1ccc(OCc2cn3cccnc3n2)c2ncccc12,.,8,-5,.,.,.,.,
O=C(c1ccccc1)N(Cc1cccc(Br)c1)C1CCS(=O)(=O)C1 (stereo not given),-7,27,-1,16,-2,-8,.,
Cc1ccc(-c2cc(C(=O)N3CCN(C(=O)c4ccco4)CC3)[nH]n2)c(C)c1,23,1,6,12,5,2,.,
COc1ccc(C(=O)Nc2cc3c(cc2N2CCCCC2)n(C)c(=O)n3C)cc1OC,38,17,14,-2,-3,7,.,
Cc1c(C(=O)NC(=S)Nc2ccc(NC(=O)c3cccs3)cc2)oc2ccccc12,62*,1,2,11,11,4,11,
C/C(=N\NC(=O)c1cccc(N/N=C(\C)c2ccc([N+](=O)[O-])cc2)c1)c1ccc([N+](=O)[O-])cc1,69*,-2,7,7,3,17,27,
O=[N+]([O-])c1ccc(S(=O)(=O)CC(CN2CCCCC2)N2CCCCC2)cc1 (stereo not given),100*,-14,-3,78*,0,11,94*,Full FLuc ctr=51*
Cc1ccc(-c2nc(N)n(S(=O)(=O)c3ccc(C)cc3)n2)cc1,9,-2,0,.,-2,28,.,
Oc1ccc(/C=N/Nc2nccnc2Cl)c(O)c1,57*,42,59*,95*,75*,12,73*,Full FLuc ctr=39*
C=CCc1cccc(/C=N/NC(=O)CNc2ccccc2OC)c1O,69*,93*,65*,34,-3,4,55*,Full FLuc ctr=28
Cc1ccc(NC(=O)c2ccccc2NS(=O)(=O)c2ccc(Cl)s2)cc1S(=O)(=O)N1CCOCC1,66*,42,10,.,.,5,45*,Full FLuc ctr=52*

# Source: PubChem
